Assays:
[1] = biological target: Human immunodeficiency virus type 1 integrase (Human immunodeficiency virus 1, UniProt Q7ZJM1); experiment: Inhibition of HIV1 integrase strand transfer activity
[2] = Clearance in Sprague-Dawley rat at 1 mg/kg, iv after 4 hrs; type: ADME, organism-based; details: in vivo
Summary of the method: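 Male Sprague-Dawley rats given 1 mpk IV in PEG400/ethanol (90:10); blood sampled at 5 and 30 min and 1, 2 and 4 h post-dose; clearance from plasma profile.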

Sequence of Human immunodeficiency virus type 1 integrase (Q7ZJM1 whole entry): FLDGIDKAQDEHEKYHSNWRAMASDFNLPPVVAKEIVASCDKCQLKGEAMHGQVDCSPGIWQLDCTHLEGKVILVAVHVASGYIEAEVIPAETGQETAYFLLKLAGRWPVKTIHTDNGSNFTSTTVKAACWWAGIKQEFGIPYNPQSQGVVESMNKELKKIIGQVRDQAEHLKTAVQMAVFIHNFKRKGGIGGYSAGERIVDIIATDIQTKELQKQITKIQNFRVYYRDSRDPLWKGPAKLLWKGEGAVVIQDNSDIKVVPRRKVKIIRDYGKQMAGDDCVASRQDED

`CC1(C)OCCn2c1nc(C(=O)NCc1ccc(F)cc1N1CCCCS1(=O)=O)c(O)c2=O` gave an IC50 [1] of 9 nM and a clearance [2] of 38 mL/min/kg.

— ChEMBL document CHEMBL4118197, “The discovery and preclinical evaluation of BMS-707035, a potent HIV-1 integrase strand transfer inhibitor” (Bioorg Med Chem Lett, 2018)
